Data on 3 molecules can be found in paper PMC3018326 (Proteins, 2010).

For orientation: Kd means the free concentration of one partner at which half of the binding sites on the other are occupied at equilibrium, for simple one-to-one binding. Low readings indicate tighter binding, high ones weaker binding.

The target of this experiment is T1, TcFPPS (Trypanosoma cruzi, UniProt Q95WL3).
T1 sequence (Q95WL3 1-362): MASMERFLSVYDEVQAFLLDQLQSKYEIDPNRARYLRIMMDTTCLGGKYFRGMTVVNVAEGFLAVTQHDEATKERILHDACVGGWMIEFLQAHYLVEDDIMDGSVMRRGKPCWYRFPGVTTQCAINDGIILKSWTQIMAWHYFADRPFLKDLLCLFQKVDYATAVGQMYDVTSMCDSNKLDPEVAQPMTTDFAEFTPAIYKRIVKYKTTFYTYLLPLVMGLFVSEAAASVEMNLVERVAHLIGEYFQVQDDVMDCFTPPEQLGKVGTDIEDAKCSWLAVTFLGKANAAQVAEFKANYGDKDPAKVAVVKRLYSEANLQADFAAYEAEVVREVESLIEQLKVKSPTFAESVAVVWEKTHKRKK
The experiment is described as follows: isothermal titration calorimetry, two-sequential-site fit. In kind it is binding. The gist of the method: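 TcFPPS carried an N-terminal His-tag, was expressed in E. coli BL21(DE3), and was purified by Ni-affinity and gel filtration. Protein at 22.5 μM was dialyzed into 20 mM HEPES pH 7.5, 1 M NaCl, 2 mM MgCl2, 2 mM TCEP. Test compound at 250 μM in the same buffer was injected (10 μL) every 300 s at 26°C. Dilution heats were subtracted and the first injection excluded. Isotherms were fitted to a two-sequential-site model.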
In general terms: Isothermal titration calorimetry measures the heat released or taken up as one component is titrated into another.

The molecule `O=P(O)(O)C(O)(Cc1cccnc1)P(=O)(O)O` [Ris, risedronate] showed a dissociation constant Kd of 66.7 nM. Then `O=P(O)(O)C(O)(Cc1cnc2ccccn12)P(=O)(O)O` [261A, minodronate], with 10.9 nM; and `O=P(O)(O)C(O)(Cn1ccnc1)P(=O)(O)O` [91B, zoledronate], with 28.6 nM.
